In ChEMBL document CHEMBL4725355, “Design, Synthesis, and Preclinical Evaluation of 3-Methyl-6-(5-thiophenyl)-1,3-dihydro-imidazo[4,5-b]pyridin-2-ones as Selective GluN2B Negative Allosteric Modulators for the Treatment of Mood Disorders” (J Med Chem, 2020):
pIC50, pKi: −log10 of the molar value.

How the values were obtained:
[1] = Tmax in Sprague-Dawley rat brain at 3 mg/kg, po by LC-MS/MS analysis; assay type: ADME, organism-based
Method in brief: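 Rats dosed orally at 3 mg/kg in 20% HP-β-CD. Brain concentrations were measured over a 6 h time course (0.5, 2, 6 h) alongside ex vivo GluN2B occupancy, n=2.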

[2] = Metabolic stability in rat liver microsomes assessed as extraction ratio at 1 uM after 5 to 60 mins in presence of NADPH by LC-MS/MS analysis; assay type: ADME, Microsome; conditions: time 5-60 min, read-out: ERH
Method in brief: (§1)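 Human and rat liver microsomes, run in duplicate; stability reported as microsomal extraction ratio.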

[3] = Displacement of 3-[3H] 1-(azetidin-1-yl)-2-[6-(4-fluoro-3-methyl-phenyl)pyrrolo[3,2-b]pyridin-1-yl]ethanone from GluN1a/GluN2B receptor in rat cortex membranes measured after 2 hrs by liquid scintillation counting method; assay type: cell membranes
Method in brief: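 Rat adult cortex was homogenized in 50 mM Tris pH 7.4, and membranes were washed by centrifugation. Membranes were incubated with the [3H] pyrrolopyridine tracer and test compound for 2 h at room temperature with shaking. Non-specific binding was defined with 10 µM CP-101,606. Bound tracer was separated by filtration on PEI-soaked GF/B filters and counted by liquid scintillation. Ki was obtained from a competition fit using tracer Kd; three independent runs in duplicate.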

[4] = Solubility of compound in 20% hydroxypropyl-beta-cyclodextrin at 0.1 mg/ml; assay type: physicochemical
Method in brief: (§2)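 Solubility of the compound assessed in dosing excipients, including 30% SBE-β-CD, 50% PEG-400 and 20% HP-β-CD. The aim was a solution usable for rat dosing; the 20% HP-β-CD formulation was checked for a 0.1 mg/mL solution to support a 0.5 mg/kg dose.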

[5] = Solubility of compound in 30% sulfobutylether-beta-cyclodextrin at 0.5 mg/ml; assay type: physicochemical; method in brief: as §2
[6] = Cmax in Sprague-Dawley rat at 0.1 mg/kg, iv or 0.5 mg/kg, po by LC-MS/MS analysis; assay type: ADME, organism-based; parameters: dose 0.5 mg/kg; conditions: in vivo
Method in brief: (§3)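 Rat PK with IV and PO dosing, n=3. The usual doses were 0.5 mg/kg IV and 2.5 mg/kg PO in 20% HP-β-CD. One compound was instead given at 0.1 mg/kg IV and 0.5 mg/kg PO.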

[7] = Volume of distribution at steady state in Sprague-Dawley rat at 0.1 mg/kg, iv or 0.5 mg/kg, po by LC-MS/MS analysis; assay type: ADME, organism-based; conditions: in vivo, read-out: Vdss
Method in brief: (§4)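 Rat PK with doses of 0.1 mg/kg i.v. and 0.5 mg/kg p.o., vehicle 20% HP-β-CD. n=3, values given as mean ± SD.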

[8] = molecular target: Voltage-gated inwardly rectifying potassium channel KCNH2 (Homo sapiens, UniProt Q12809); assay: Inhibition of human ERG expressed in CHO cells measured after 5 mins by Qpatch method; assay type: cell-based
Chain of Voltage-gated inwardly rectifying potassium channel KCNH2 (Q12809 whole entry): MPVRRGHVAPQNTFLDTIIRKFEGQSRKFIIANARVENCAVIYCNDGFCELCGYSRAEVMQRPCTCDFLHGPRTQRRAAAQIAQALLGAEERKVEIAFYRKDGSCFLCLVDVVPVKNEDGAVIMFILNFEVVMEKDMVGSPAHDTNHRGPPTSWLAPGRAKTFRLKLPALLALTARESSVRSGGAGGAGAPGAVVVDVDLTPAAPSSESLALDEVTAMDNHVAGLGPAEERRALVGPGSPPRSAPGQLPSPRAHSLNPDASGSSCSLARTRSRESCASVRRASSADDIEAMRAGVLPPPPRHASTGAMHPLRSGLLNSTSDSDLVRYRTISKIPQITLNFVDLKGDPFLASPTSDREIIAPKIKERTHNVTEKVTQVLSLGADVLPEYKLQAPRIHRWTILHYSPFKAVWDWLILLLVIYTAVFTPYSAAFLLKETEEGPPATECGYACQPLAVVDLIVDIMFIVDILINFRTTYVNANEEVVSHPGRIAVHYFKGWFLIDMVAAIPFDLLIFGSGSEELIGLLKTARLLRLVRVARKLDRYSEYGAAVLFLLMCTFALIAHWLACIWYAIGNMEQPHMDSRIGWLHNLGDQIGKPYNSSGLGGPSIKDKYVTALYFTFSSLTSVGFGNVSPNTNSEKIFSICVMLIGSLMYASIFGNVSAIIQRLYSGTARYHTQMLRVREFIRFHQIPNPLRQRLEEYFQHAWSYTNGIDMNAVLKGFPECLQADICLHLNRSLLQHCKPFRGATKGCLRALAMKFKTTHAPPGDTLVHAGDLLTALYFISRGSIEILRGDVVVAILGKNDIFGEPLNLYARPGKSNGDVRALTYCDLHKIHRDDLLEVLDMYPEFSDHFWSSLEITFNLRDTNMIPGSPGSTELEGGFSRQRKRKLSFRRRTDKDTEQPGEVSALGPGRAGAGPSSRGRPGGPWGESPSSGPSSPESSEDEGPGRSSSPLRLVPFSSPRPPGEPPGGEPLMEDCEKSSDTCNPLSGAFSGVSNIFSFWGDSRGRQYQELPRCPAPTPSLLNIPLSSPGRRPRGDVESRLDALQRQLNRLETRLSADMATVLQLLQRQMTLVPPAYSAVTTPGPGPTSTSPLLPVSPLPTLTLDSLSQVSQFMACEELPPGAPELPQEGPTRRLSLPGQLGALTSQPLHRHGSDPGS
Method in brief: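 CHO cells stably expressing hERG, whole-cell QPatch. Vehicle applied 5 min, then 0.3, 3.0, 10 and 30 µM in rising order, each concentration applied twice. Current measured after 5 min as the average of 3 voltage pulses; block taken relative to vehicle pretreatment, mean ± SEM.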

[9] = Metabolic stability in human liver microsomes assessed as extraction ratio at 1 uM after 5 to 60 mins in presence of NADPH by LC-MS/MS analysis; assay type: ADME, Microsome; conditions: time 5-60 min, read-out: ERH; method in brief: as §1
[10] = Solubility of compound in 100% polyethylene glycol 400 at 0.5 mg/ml; assay type: physicochemical
[11] = Half life in Sprague-Dawley rat at 0.1 mg/kg, iv or 0.5 mg/kg, po by LC-MS/MS analysis; assay type: ADME, organism-based; conditions: in vivo
Method in brief: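 Rat PK with 0.1 mg/kg i.v. and 0.5 mg/kg p.o. doses, n=3 ± SD.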

[12] = Tmax in Sprague-Dawley rat at 0.1 mg/kg, iv or 0.5 mg/kg, po by LC-MS/MS analysis; assay type: ADME, organism-based; conditions: in vivo; method in brief: as §4
[13] = Solubility of compound in phosphate buffer at pH 7 measured after 3 days; assay type: physicochemical; conditions: time 3 day
Method in brief: (§5)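 Solubility in aqueous buffer at pH 2 and pH 7, and in simulated gastric and intestinal fluids.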

[14] = Negative allosteric modulation of human GluN1a/GluN2B receptor expressed in CHO cells assessed as inhibition of glutamate and glycine-induced calcium flux preincubated for 5 mins followed by glutamate and glycine addition and measured after 5 mins by calcium 5 dye based FLIPR assay; assay type: cell-based
Method in brief: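 Tet-On CHO T-Rex cells expressing hGluN1a with GluN2A, 2B, 2C or 2D, plated at 20,000 cells/well and induced 24 h before the assay in the presence of ketamine. Cells loaded 1 h at room temperature with Calcium 5 dye, pH 7.4 HEPES buffer. Compound added 5 min, then glutamate (~EC80) plus 10 µM glycine for 5 min; FLIPR fluorescence normalized to control wells. Three independent runs in duplicate (two for some).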

[15] = Ex vivo receptor occupancy at GluN2B in Sprague-Dawley rat assessed as 3-[3H] 1-(azetidin-1-yl)-2-[6-(4-fluoro-3-methyl-phenyl)pyrrolo[3,2-b]pyridin-1-yl]-ethanone labelling at 3 mg/kg, po measured after 0.5 hrs by autoradiography; assay type: functional
Method in brief: (§6)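 Rats dosed orally at 3 mg/kg in 20% HP-β-CD; brains taken at 0.5, 2 and 6 h. Ex vivo autoradiography of brain slices with the ³H pyrrolo[3,2-b]pyridine GluN2B tracer. Labelling expressed relative to matching brain areas of vehicle-treated animals; n=2, ± SEM.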

[16] = AUC (infinity) in Sprague-Dawley rat at 0.1 mg/kg, iv or 0.5 mg/kg, po by LC-MS/MS analysis; assay type: ADME, organism-based; parameters: dose 0.5 mg/kg; conditions: in vivo; method in brief: as §3
[17] = Cmax in Sprague-Dawley rat brain at 3 mg/kg, po after 2 hrs by LC-MS/MS analysis; assay type: ADME, organism-based; parameters: route oral, dose 3 mg/kg, time 2 hrs
Method in brief: (§7)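 Oral dose of 3 mg/kg in 20% HP-β-CD to rats. Brain concentration was measured alongside ex vivo GluN2B occupancy over a 6 h time course (0.5, 2 and 6 h), n=2.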

[18] = Ex vivo receptor occupancy at GluN2B in Sprague-Dawley rat assessed as 3-[3H] 1-(azetidin-1-yl)-2-[6-(4-fluoro-3-methyl-phenyl)pyrrolo[3,2-b]pyridin-1-yl]-ethanone labelling at 3 mg/kg, po measured after 2 hrs by autoradiography; assay type: functional; method in brief: as §6
[19] = Ex vivo receptor occupancy at GluN2B in Sprague-Dawley rat assessed as 3-[3H] 1-(azetidin-1-yl)-2-[6-(4-fluoro-3-methyl-phenyl)pyrrolo[3,2-b]pyridin-1-yl]-ethanone labelling at 3 mg/kg, po measured after 6 hrs by autoradiography; assay type: functional; method in brief: as §6
[20] = Clearance in Sprague-Dawley rat at 0.1 mg/kg, iv by LC-MS/MS analysis; assay type: ADME, organism-based; conditions: in vivo; method in brief: as §3
[21] = Cmax in Sprague-Dawley rat brain at 3 mg/kg, po after 6 hrs by LC-MS/MS analysis; assay type: ADME, organism-based; parameters: route oral, dose 3 mg/kg, time 6 hrs; method in brief: as §7
[22] = Solubility of compound in phosphate buffer at pH 2 measured after 3 days; assay type: physicochemical; conditions: time 3 day; method in brief: as §5
[23] = Efflux ratio of apparent permeability across basolateral to apical side over apical to basolateral side in MDCK-MDR1 cells at 5 uM measured after 60 mins by LC-MS/MS analysis; assay type: ADME, cell-based, Canis lupus familiaris; conditions: dog
Method in brief: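 MDCK-MDR1 cells, passages 6-30, seeded at 3.4×10^5 cells/cm² and cultured 3 days. Test compound at 5 µM final (1% DMSO) in HBSS, pH 7.4, applied to the donor side. A→B and B→A runs at 37 °C for 60 min, in duplicate, quantified by LC/MS/MS. Efflux ratio taken as B-A/A-B; monolayer integrity checked by lucifer yellow.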

[24] = Oral bioavailability in Sprague-Dawley rat at 0.5 mg/kg by LC-MS/MS analysis; assay type: ADME, organism-based; conditions: in vivo

- Tmax [1]: 2 h
- hepatic extraction ratio at 1 µM [2]: < 0.17
- pKi [3]: 7.92
- solubility [4]: Soluble
- solubility [5]: Insoluble
- Cmax [6]: 188 ng/mL
- Vd [7]: 1.2 L/kg
- hepatic extraction ratio at 1 µM [9]: < 0.3
- solubility [10]: Insoluble
- half-life [11]: 1.3 h
- Tmax [12]: 1 h
- solubility at 72 h [13]: < 4 µM
- pIC50 [14]: 7.54
- AUC(0-inf) [16]: 912 ng·h/mL
- Cmax [17]: 1260 ng/g
- clearance [20]: 14 mL/min/kg
- Cmax [21]: 598 ng/g
- solubility at 72 h [22]: < 4 µM
- efflux ratio at 1 h, 5 µM [23]: 1.4
- bioavailability [24]: 121%
SMILES: CN(C)C(=O)Cn1c(=O)n(C)c2ncc(-c3ccc(C(F)(F)F)s3)cc21
- pIC50 [8]: < 5.00
- Occ [15]: 79%
- Occ [18]: 80%
- Occ [19]: 77%
